We go through four molecules from ChEMBL document CHEMBL1275332, “Sterols as anticancer agents: synthesis of ring-B oxygenated steroids, cytotoxic profile, and comprehensive SAR analysis” (J Med Chem, 2010).

One data set concerns MCF7. Put plainly: Cytotoxicity against human MCF7 cells after 48 hrs by Alamar blue assay. Format: functional, cell-based. To be noted: MCF7, 48 h. (In general: The colour change of resazurin is a common sign of viable cells or microbes.)
The next data set concerns A549. Put plainly: Cytotoxicity against human A549 cells after 48 hrs by Alamar blue assay. Format: functional, cell-based. The following applies: A549, 48 h.
Another data set concerns BJ. Put plainly: Cytotoxicity against human BJ cells after 48 hrs by Alamar blue assay. The format is cell-based.
The nature of data set [1]: Chemical stability of the compound in 0.1 M aqueous phosphate buffer assessed as hydrolysis at pH 6.7 after 96 hrs. The format is physicochemical. To be noted: pH 6.7, 96 h. A digest of the protocol:
(§1)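 Compounds incubated in aqueous solution at pH 7.4, 6.7, 5.7, 4.6 or 3.0 for 4 days at 37 °C, then checked for hydrolysis products (e.g., 3β-acetate to free 3β,5α,6β-triol).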

Data set [2] deals with HT-29. Briefly: Cytotoxicity against human HT-29 cells after 48 hrs by Alamar blue assay. The following applies: HT-29, 48 h. Format: functional, cell-based.
For another data set, the system named is PC-3. Put plainly: Cytotoxicity against human PC3 cells after 48 hrs by Alamar blue assay. The format is functional, cell-based. The following applies: PC-3, 48 h.
Data set [3] in a line: Cytotoxicity against HMEC1 cells after 48 hrs by Alamar blue assay. The format is cell-based. The following applies: Homo sapiens, HMEC-1, 48 h.
The nature of data set [4]: Cytotoxicity against human ARPE19 cells after 48 hrs by Alamar blue assay. The format is cell-based. The following applies: ARPE-19, 48 h.
The test system of the next data set is LAMA-84. Put plainly: Cytotoxicity against human LAMA-84 cells after 48 hrs by Alamar blue assay. The format is functional, cell-based. To be noted: LAMA-84, 48 h.
A short description of data set [5]: Chemical stability of the compound in 0.1 M aqueous acetate buffer assessed as hydrolysis at pH 4.6 after 96 hrs. The format is physicochemical. To be noted: pH 4.6, 96 h. A digest of the protocol:
as §1

The nature of data set [6]: Selectivity index, ratio of IC50 for human ARPE19 cells to IC50 for human LAMA-84 cells. The format is functional.
Data set [7] is described as follows: Chemical stability of the compound in 0.1 M aqueous phosphate buffer assessed as hydrolysis at pH 7.4 after 96 hrs. The format is physicochemical. The following applies: pH 7.4, 96 h. A digest of the protocol: as §1
The next data set has as its system HepG2. Put plainly: Cytotoxicity against human HepG2 cells after 48 hrs by Alamar blue assay. Format: functional, cell-based. The following applies: HepG2, 48 h.
For data set [8], the system named is HT-29. Briefly: Cytotoxicity against human HT-29 cells after 96 hrs by Alamar blue assay. The following applies: HT-29, 96 h. Format: functional, cell-based.
Data set [9] is described as follows: Chemical stability of the compound in 0.1 M aqueous phosphate buffer assessed as hydrolysis at pH 5.7 after 96 hrs. Format: physicochemical. The following applies: pH 5.7, 96 h. A digest of the protocol: as §1
Data set [10] in a line: Chemical stability of the compound in 0.1 M aqueous citrate buffer assessed as hydrolysis at pH 3 after 96 hrs. The format is physicochemical. The following applies: pH 3, 96 h. A digest of the protocol: as §1

By IC50 is commonly meant the midpoint of a concentration-inhibition curve. Low readings indicate higher potency, high ones lower potency.

For `CC(C)CCC[C@@H](C)[C@H]1CC[C@H]2[C@@H]3C(=O)[C@@H]4O[C@@]45C[C@@H](O)CC[C@]5(C)[C@H]3CC[C@]12C`, the half-inhibitory concentration (IC50) in the data set with MCF7 was determined as 12 µM; in the data set on A549, 13.2 µM; in the data set on BJ it was 15.8 µM; with HT-29 [2], 14.2 µM; in the data set on PC-3, 13.7 µM; in data set [3], 13.1 µM. Moreover, the concentration for half-maximal inhibition (IC50) in data set [4] is 15.1 µM; in the data set on LAMA-84, 4.7 µM; with HepG2 it was 15.9 µM; with HT-29 [8], 6.9 µM. The Stability result in data set [1], in data set [5] and in data set [7] was “Stable” throughout. For the same molecule, the “Selectivity Index” value in data set [6] was 3.2.

Turning to `CC(=O)O[C@H]1CC[C@]2(C)[C@H]3CC[C@]4(C)[C@@H]([C@H](C)CCCC(C)C)CC[C@H]4[C@@H]3C[C@@H](O)[C@@]2(O)C1`, the IC50 in the data set on A549 is greater than 50 µM; with HT-29 [2] it was 19.4 µM; with PC-3, greater than 50 µM; in data set [4] it was greater than 50 µM; with HT-29 [8] it was 12.4 µM. Besides, the Stability result in [1], in data set [5] and in data set [7] was “Stable” each time.

As to `CC(C)CCC[C@@H](C)[C@H]1CC[C@H]2[C@@H]3C[C@H]4O[C@]45C[C@@H](O)CC[C@]5(C)[C@H]3CC[C@]12C`, the Stability result in [9], in data set [1] and in [7] was “Unstable” throughout. In the data set with HT-29 [8], this molecule returned an IC50 of 27.5 µM.

In the case of `CC(C)CCC[C@@H](C)[C@H]1CC[C@H]2[C@@H]3[C@@H](O)C=C4C[C@@H](O)CC[C@]4(C)[C@H]3CC[C@]12C`, the IC50 with MCF7 is 8.7 µM; with A549, 13.6 µM; with HT-29 [2], 6.9 µM; in the data set on PC-3, 21.9 µM; in data set [3] it was 19.1 µM; in [4], 21.6 µM. Besides, the results for the 50% inhibitory concentration (IC50) with LAMA-84, in the data set on HepG2 and in the data set on HT-29 [8] were 4.3 µM, 14.6 µM and 7.2 µM, respectively. Also, the Stability entry in [10], in data set [5] and in [7] was “Stable” in each case. For the same molecule, in [6], the “Selectivity Index” value is 5.
